Measurements gathered from unrelated publications.
Each line is one published result; the experiments were not run side by side.
Read-out: cell growth or viability

Structure (SMILES)	cell line	technique	time	IC50
O=C1CS/C(=N\c2cc(C(F)(F)F)ccc2-c2nnc(N3C(=O)CS/C3=N\c3ccc(F)cc3)s2)N1c1ccc(F)cc1	WI-38	MTT	–	19.2 µM
OCc1ccc(-c2nn(Cc3ccncc3)c3cccnc23)o1	HuCCT-1	ATP luminescence	–	> 46 µM
O=C1CS/C(=N\c2cc(C(F)(F)F)ccc2-c2nnc(N3C(=O)CS/C3=N\c3ccc(F)c(O)c3)s2)N1c1ccc(F)c(O)c1	WI-38	MTT	–	20.3 µM
CCCCC(=O)Nc1ccc(-c2ccc3ncn(CCC)c(=O)c3c2)cn1	HCC827	CCK-8	72 h	0.037 µM
O=C1CSC(=Nc2cc(C(F)(F)F)ccc2-c2nnc(N3C(=O)CSC3=Nc3ccc([N+](=O)[O-])cc3)s2)N1c1ccc([N+](=O)[O-])cc1	WI-38	MTT	–	77.3 µM
CC(C)[C@@H]1NC(=O)[C@H](Cc2c[nH]cn2)NC1=O	ASPC1	SRB	–	> 15 µM
O=C1CS/C(=N\c2cc(C(F)(F)F)ccc2-c2nnc(N3C(=O)CS/C3=N\c3cccc(Cl)c3)s2)N1c1cccc(Cl)c1	WI-38	MTT	–	47.1 µM
Cc1nc(Nc2ncc(C(=O)Nc3c(C)cccc3Cl)s2)cc(N2CC[C@H](O)C2)n1	KARPAS-299	ATP luminescence	72 h	> 10 µM
NCc1ccc(-c2nn(Cc3ccncc3)c3ccccc23)o1	HuCCT-1	ATP luminescence	–	> 46 µM
CC1(P2(=O)CCCCC2)CCCCC1	HaCaT	MTT	72 h	> 100 µM
COc1ncccc1Cn1nc(-c2ccc(CO)o2)c2ccccc21	HuCCT-1	ATP luminescence	–	> 46 µM
COc1cc(C2C3=C(COC3=O)N(CCO)c3cc4c(cc32)CCC4)cc(OC)c1OC (centres unmarked)	E0771	ATP luminescence	48 h	0.039 µM
Cc1ccc(NC(=O)Nc2ccc(-c3ccc4ncn(Cc5ccccc5)c(=O)c4c3)cn2)cc1	HCC827	CCK-8	72 h	> 10 µM
COc1cccc2c1C(=O)c1c(O)c3c(c(O)c1C2=O)C[C@@](O)(C(=O)CO)C[C@@H]3O[C@H]1C[C@H](N)[C@H](O)[C@H](C)O1	WI-38	MTT	–	52.6 µM
CCCCC(=O)Nc1ccc(-c2ccc3ncn(CCCC)c(=O)c3c2)cn1	HCC827	CCK-8	72 h	0.13 µM
COc1cccc2c1C(=O)c1c(O)c3c(c(O)c1C2=O)C[C@@](O)(C(=O)CO)C[C@@H]3O[C@H]1C[C@H](N)[C@H](O)[C@H](C)O1	ASPC1	SRB	–	5.91 µM
COc1cccc(Cn2nc(-c3ccc(CO)o3)c3ccccc32)c1	HuCCT-1	ATP luminescence	–	> 46 µM
Nc1c([I+]c2ccccc2)c(=O)oc2ccccc12	HaCaT	MTT	48 h	65.4 µM

Structure (SMILES)	cell line	technique	time	IC50
CNC(=O)c1ccccc1Nc1cc(Nc2ccc(N3CCOCC3)cc2OC)ncc1C(F)(F)F	ASPC1	MTT	48 h	3.19 µM
C=CC(C)(C)c1[nH]cnc1/C=C1/NC(=O)[C@H](C(C)C)NC1=O	ASPC1	SRB	–	> 15 µM
CCCCCC(=O)Nc1ccc(-c2ccc3ncn(CCC)c(=O)c3c2)cn1	HCC827	CCK-8	72 h	0.16 µM
O=c1[nH]cc(F)c(=O)[nH]1	WI-38	MTT	72 h	42.2 µM
OCc1ccc(-c2nn(Cc3cccnc3)c3cccnc23)o1	HuCCT-1	ATP luminescence	–	> 46 µM
CC1=CC(=O)C(C(C)C)=CC1=O	SNB-19	SRB	48 h	56.9 µM
CCCCn1cnc2ccc(-c3ccc(NC(=O)C4CCC4)nc3)cc2c1=O	HCC827	CCK-8	72 h	6.31 µM
OCc1ccc(-c2nn(Cc3ccccn3)c3ccccc23)o1	HuCCT-1	ATP luminescence	–	> 46 µM
O=C1CS/C(=N\c2ccccc2O)N1c1nnc(-c2ccc(C(F)(F)F)cc2/N=C2\SCC(=O)N2c2ccccc2O)s1	WI-38	MTT	–	32.3 µM
COc1ccccc1Cn1nc(-c2ccc(CO)o2)c2ccccc21	HuCCT-1	ATP luminescence	–	> 46 µM
CCCn1cnc2ccc(-c3ccc(NC(=O)CC4CC4)nc3)cc2c1=O	HCC827	CCK-8	72 h	0.91 µM
CC1(P2(=O)CCCCC2)C=CCC=C1	HaCaT	MTT	72 h	> 100 µM
O=C(Nc1ccc(-c2ccc3ncn(Cc4ccc5c(c4)OCO5)c(=O)c3c2)cn1)c1ccccc1	HCC827	CCK-8	72 h	8.81 µM
OCc1ccc(-c2nn(Cc3ccccc3)c3ccccc23)o1	HuCCT-1	ATP luminescence	–	> 46 µM
O=C1CS/C(=N\c2cc(C(F)(F)F)ccc2-c2nnc(N3C(=O)CS/C3=N\c3cc(O)cc(Br)c3)s2)N1c1cc(O)cc(Br)c1	WI-38	MTT	–	71.1 µM
CCCCC(=O)Nc1ccc(-c2ccc3ncn(CCC)c(=O)c3c2)c(F)n1	HCC827	CCK-8	72 h	0.82 µM
COc1cccc2c1C(=O)c1c(O)c3c(c(O)c1C2=O)C[C@@](O)(C(=O)CO)C[C@@H]3O[C@H]1C[C@H](N)[C@H](O)[C@H](C)O1	HuCCT-1	–	96 h	0.0249 µM
